Active and inactive are the calls of the source. No cut-off for these calls is given here. Where a SMILES comes first, the peptide text is derived from it. The star is where a group is joined. Cbz = O=C(OCc1ccccc1)*; CF3 = FC(F)(F)*
Columns and labels:
[1] = Inhibition of recombinant C-terminal His-tagged SARS coronavirus 1 3CL protease using Boc-Abu-Tle-Leu-Gln-AMC as substrate incubated for 5 mins by Cheng-Prusoff equation analysis; parameters: species or system Severe acute respiratory syndrome-related coronavirus
[2] = tested on: SARS-CoV-2; assay: Antiviral activity against SARS coronavirus 2 infected in African green monkey Vero cells assessed as blockade of viral proliferation at 25 uM incubated for 48 hrs by cytopathic effect assay; assay type: functional, organism-based; details: Severe acute respiratory syndrome coronavirus 2
[3] = Inhibition of recombinant C-terminal His-tagged SARS coronavirus 2 3CL protease using Boc-Abu-Tle-Leu-Gln-AMC as substrate incubated for 5 mins by Cheng-Prusoff equation analysis; parameters: species or system Severe acute respiratory syndrome coronavirus 2
Summary of the method: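 His-tagged 3CLpro (8 ng/μL final) was assayed in 50 mM MOPS pH 7.2 with 10 mM NaCl, 1 mM EDTA and 0.01% Triton X-100. Substrate was 50 μM final (about Km) and DMSO 4% final. Inhibitor and substrate were preincubated 5 min at 37 °C, then enzyme was added and fluorescence (ex 360/em 460 nm) read for 10 min. At least 11 concentrations were tested; IC50 came from nonlinear regression and Ki from Cheng–Prusoff. n = 3.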

| SMILES | Ki [1] [µM] | Activity [2] | Ki [3] [µM] |
| --- | --- | --- | --- |
| CC(C)C[C@H](NC(=O)[C@@H](NC(=O)[C@H](C)NC(=O)OCc1ccccc1)C(C)C)C(=O)N[C@@H](CCC(N)=O)C(=O)C(F)(F)F (Cbz-AVLQ-CF3) | 135 |  |  |
| CC(C)C[C@H](NC(=O)c1nc2ccccc2[nH]1)C(=O)N[C@@H](C[C@@H]1CCNC1=O)C(=O)c1nc2ccccc2s1 |  | Active | 0.0321 |
